# Source: ChEMBL document CHEMBL4130379, “Design, synthesis and bioevaluation of antitubulin agents carrying diaryl-5,5-fused-heterocycle scaffold” (Eur J Med Chem, 2017)
# Active and inactive are the calls of the source. No cut-off for these calls is given here.
# Columns and labels:
# A549 = assay: Antiproliferative activity against human A549 cells after 72 hrs by MTT assay; assay type: functional, cell-based; conditions: A549, 72 h
# Summary of the method: (§1)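 MTT assay on human SGC-7901 gastric adenocarcinoma, A549 lung adenocarcinoma and HT-1080 fibrosarcoma cells. The read-out was the half maximal inhibitory concentration (IC50). SMART and ABI were run in parallel as positive controls.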
# SGC-7901 [1] = assay: Antiproliferative activity against human SGC7901 cells after 72 hrs by MTT assay; assay type: functional, cell-based; conditions: SGC-7901, 72 h; summary of the method: as §1
# HT-1080 = assay: Antiproliferative activity against human HT1080 cells after 72 hrs by MTT assay; assay type: functional, cell-based; conditions: HT-1080, 72 h; summary of the method: as §1
# Homo sapiens = organism: Homo sapiens; assay: Induction of cytoplasmic microtubule network disassembly in human SGC7901 cells at 2 times antiproliferative IC50 after 48 hrs by DAPI staining-based immunofluorescence microscopic method; assay type: cell-based
# SGC-7901 [2] = assay: Cell cycle arrest in human SGC7901 cells assessed as accumulation at sub-G1 phase at 0.044 uM after 6 to 72 hrs by propidium iodide staining-based flow cytometry; assay type: functional
# Summary of the method: (§2)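 Time-course study in SGC-7901 cells treated with test agent. Cell cycle distribution (sub-G1, G0/G1, S, G2/M) and polyploidy were analysed by flow cytometry at successive time points.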
# [3] = Inhibition of porcine brain tubulin polymerization preincubated for 1 min followed by GTP addition measured at 1 min intervals for 90 mins by spectrophotometric method
# Sus scrofa = organism: Sus scrofa; assay: as above
# SGC-7901 [4] = assay: Cell cycle arrest in human SGC7901 cells assessed as accumulation at G2/M phase at 0.044 uM by propidium iodide staining-based flow cytometry; assay type: functional; conditions: TDE = time-dependent effect; summary of the method: as §2
# SGC-7901 [5] = assay: Cell cycle arrest in human SGC7901 cells assessed as induction of polyploidy at S phase at 0.044 uM after 24 hrs by propidium iodide staining-based flow cytometry; assay type: functional; summary of the method: as §2
# SGC-7901 [6] = assay: Cell cycle arrest in human SGC7901 cells assessed as decrease in cell levels at S phase at 0.044 uM after 6 to 72 hrs by propidium iodide staining-based flow cytometry; assay type: functional; summary of the method: as §2
# SGC-7901 [7] = assay: Cell cycle arrest in human SGC7901 cells assessed as decrease in cell levels at G0/G1 phase at 0.044 uM after 6 to 72 hrs by propidium iodide staining-based flow cytometry; assay type: functional; summary of the method: as §2
Compound,IC50 (A549),IC50 (SGC-7901 [1]),IC50 (HT-1080),also measured
COc1cc(C(=O)c2c[nH]c(-c3ccccc3)n2)cc(OC)c1OC,0.98 µM,0.81 µM,0.15 µM,
COc1ccc(-c2nn3c(-c4ccc(OC)c(OC)c4)nnc3s2)cc1N,0.522 µM,0.083 µM,0.339 µM,
COc1ccc(-c2cc3[nH]nc(-c4cc(OC)c(OC)c(OC)c4)n3n2)cc1[N+](=O)[O-],58.2 µM,48.3 µM,35.6 µM,
COc1ccc(-c2cc3[nH]nc(-c4cc(OC)c(OC)c(OC)c4)n3n2)cc1,26.4 µM,26.8 µM,26.5 µM,
COc1cccc(-c2nnc3sc(-c4ccc(OC)c([N+](=O)[O-])c4)nn23)c1,29.5 µM,34.7 µM,33 µM,
COc1ccc(-c2nn3c(-c4cc(OC)c(OC)c(OC)c4)nnc3s2)cc1[N+](=O)[O-],26.5 µM,23.2 µM,30.2 µM,
COc1cccc(-c2nnc3sc(-c4ccc(OC)c(N)c4)nn23)c1,0.12 µM,0.059 µM,0.088 µM,
Cc1ccc(-c2nn3c(-c4ccc5c(c4)OCO5)nnc3s2)cc1,27.7 µM,24 µM,26.8 µM,
COc1ccc(-c2cc3[nH]nc(-c4cc(OC)c(OC)c(OC)c4)n3n2)cc1N,17.4 µM,13.8 µM,17.8 µM,
COc1ccc(-c2nn3c(-c4cc(OC)c(OC)c(OC)c4)nnc3s2)cc1N,0.029 µM,0.022 µM,0.027 µM,Activity (Homo sapiens): Active; Activity (SGC-7901 [2]): Active; IC50 [3]: 0.77 µM; inhibition (Sus scrofa): Dose-dependent effect; Activity (SGC-7901 [4]): Tde; Activity (SGC-7901 [5]): Active; Activity (SGC-7901 [6]): Active; Activity (SGC-7901 [7]): Active
COc1ccc(-c2nn3c(-c4ccc(OC)c(OC)c4OC)nnc3s2)cc1,2.29 µM,3.75 µM,1.88 µM,
COc1ccc(-c2nnc3sc(-c4ccc(OC)c([N+](=O)[O-])c4)nn23)cc1OC,30.4 µM,37.7 µM,32.8 µM,
COc1ccc(-c2nn3c(-c4ccc5c(c4)OCO5)nnc3s2)cc1,29.7 µM,25.6 µM,24.5 µM,

# More lines, main results first:
IC50 (A549),IC50 (SGC-7901 [1]),IC50 (HT-1080),Compound,also measured
26.9 µM,22.1 µM,27.3 µM,COc1ccc(-c2nnc3sc(-c4ccc(OC)c([N+](=O)[O-])c4)nn23)cc1,
29.3 µM,33.5 µM,51.3 µM,COc1cc(-c2n[nH]c3cc(-c4ccc(C)cc4)nn23)cc(OC)c1OC,
1.21 µM,6.12 µM,6.81 µM,COc1cc(-c2n[nH]c3cc(-c4ccc(Cl)cc4)nn23)cc(OC)c1OC,
0.272 µM,0.057 µM,0.327 µM,COc1ccc(-c2nn3c(-c4ccc5c(c4)OCO5)nnc3s2)cc1N,
0.803 µM,0.186 µM,0.089 µM,COc1ccc(-c2nnc3sc(-c4ccc(C)cc4)nn23)c(OC)c1OC,
0.029 µM,0.019 µM,0.028 µM,COc1cc(C(=O)c2csc(-c3ccccc3)n2)cc(OC)c1OC,Activity (Homo sapiens): Active
33.8 µM,32.5 µM,35.1 µM,COc1ccc(-c2nn3c(-c4ccc(OC)c(OC)c4OC)nnc3s2)cc1[N+](=O)[O-],
0.082 µM,0.062 µM,0.073 µM,COc1ccc(-c2nn3c(-c4ccc(OC)c(OC)c4OC)nnc3s2)cc1N,
32.8 µM,37.8 µM,30.3 µM,COc1ccc(-c2nn3c(-c4ccc5c(c4)OCO5)nnc3s2)cc1[N+](=O)[O-],
14.9 µM,14.2 µM,16.4 µM,COc1ccc(-c2nnc3sc(-c4ccc(OC)c(N)c4)nn23)cc1,
